According to ChEMBL document CHEMBL3414429, “3,4-diaminobenzoic acid derivatives as inhibitors of the oxytocinase subfamily of M1 aminopeptidases with immune-regulating properties” (J Med Chem, 2015):
Calls of active or inactive are those of the source. The rule behind the calls is not given here.

Tests used:
[1] = target: T1, Endoplasmic reticulum aminopeptidase 1 (Mus musculus) (UniProt Q9EQH2); assay: Inhibition of ERAP1 in mouse RAW264.7 cells assessed as reduction in interferon-gamma/LPS-induced phagocytosis after 24 hrs by fluorescent latex beads internalization assay; format: cell-based
T1 sequence (whole entry): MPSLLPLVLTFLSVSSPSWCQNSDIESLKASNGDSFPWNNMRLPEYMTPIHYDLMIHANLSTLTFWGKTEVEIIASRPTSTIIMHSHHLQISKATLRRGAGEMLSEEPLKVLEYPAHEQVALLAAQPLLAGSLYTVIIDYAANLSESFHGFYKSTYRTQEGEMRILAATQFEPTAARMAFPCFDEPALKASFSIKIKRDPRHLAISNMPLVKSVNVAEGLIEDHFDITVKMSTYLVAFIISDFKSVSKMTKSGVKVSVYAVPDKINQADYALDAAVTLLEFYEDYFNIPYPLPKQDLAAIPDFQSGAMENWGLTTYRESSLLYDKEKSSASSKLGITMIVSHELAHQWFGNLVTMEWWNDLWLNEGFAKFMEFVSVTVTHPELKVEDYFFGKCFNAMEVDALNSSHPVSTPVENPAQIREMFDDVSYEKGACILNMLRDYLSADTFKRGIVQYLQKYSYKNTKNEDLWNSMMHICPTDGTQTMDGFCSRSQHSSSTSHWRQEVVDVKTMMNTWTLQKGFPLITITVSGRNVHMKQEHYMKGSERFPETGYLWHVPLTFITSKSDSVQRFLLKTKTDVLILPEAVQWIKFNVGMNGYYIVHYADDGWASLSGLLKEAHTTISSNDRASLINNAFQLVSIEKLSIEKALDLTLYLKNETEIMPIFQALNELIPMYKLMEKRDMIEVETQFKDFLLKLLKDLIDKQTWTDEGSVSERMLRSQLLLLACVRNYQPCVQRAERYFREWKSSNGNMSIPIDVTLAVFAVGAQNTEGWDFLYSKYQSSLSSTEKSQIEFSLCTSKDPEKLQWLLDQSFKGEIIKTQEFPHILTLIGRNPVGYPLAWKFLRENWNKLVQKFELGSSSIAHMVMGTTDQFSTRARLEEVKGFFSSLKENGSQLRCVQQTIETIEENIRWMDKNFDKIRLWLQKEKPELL
Summary of the method: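 RAW264.7 cells in RPMI 1640/10% FBS, seeded 2×10^4/well for 24 h. Activated with IFN-γ (100 IU/mL) plus LPS (1 μg/mL) with or without inhibitor at various concentrations. FITC-IgG latex beads given in 1% FBS medium for 24 h at 37 °C. Uptake read as fluorescence (ex 485/em 535) after PBS washes; ED50 from curve fit.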

[2] = test system: Insulin-regulated aminopeptidase, Lnpep (Mus musculus); assay: Inhibition of IRAP in mouse BMDC assessed as blockade of cross-presentation by measuring IL-2 level incubated for 1 day followed by compound wash out and incubated for 6 hrs with yeast cells expressing surface ovalbumin measured 20 hrs post CD8+ T cell-induction by sandwich ELISA method
T-cell = assay: Blockade of cross-presentation in mouse IRAP-deficient BMDC assessed as IL-2 level incubated for 1 day […] and incubated for 6 hrs with yeast cells expressing surface ovalbumin measured 20 hrs post CD8+ T cell-induction by sandwich ELISA method; format: functional, cell-based
Summary of the method: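 BMDCs from wild-type or IRAP knockout mice, grown 7 days from bone-marrow progenitors in IMDM/10% FCS with GM-CSF-containing J558 supernatant. Inhibitor added day 6 and kept through all steps. Day 7: serial dilutions of surface-ovalbumin yeast for 6 h, then OT-I lymph-node CD8+ T cells (T/BMDC 1.5:1) for 20 h. Supernatant IL-2 by sandwich ELISA; glutaraldehyde-fixed BMDC background subtracted; duplicate wells.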

[3] = target: Leucyl-cystinyl aminopeptidase (Homo sapiens, UniProt Q9UIQ6); assay: Inhibition of human recombinant IRAP expressed in baculovirus infected cabbage looper ovary Hi5 cells using L-leucine-7-amido-4-methyl coumarin as substrate after 5 to 10 mins by fluorescence assay; set-up: species or system Female gonad, BTI-TN-5B1-4
[4] = target: T2, Endoplasmic reticulum aminopeptidase 1 (Homo sapiens, UniProt Q9NZ08); assay: Inhibition of human recombinant ERAP1 expressed in baculovirus infected […] using L-leucine-7-amido-4-methyl coumarin as substrate up to 100 uM after 5 to 10 mins by fluorescence assay
Summary of the method: (§1)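 Recombinant human enzymes made in baculovirus-infected Hi5 cells, kept in 10 mM HEPES pH 7, 100 mM NaCl, 10% glycerol. ERAP1 30 nM, ERAP2 6 nM or IRAP 6 nM with 50 μM substrate (L-AMC for ERAP1 and IRAP, R-AMC for ERAP2) and varied inhibitor. Fluorescence rise followed at ex 380/em 460; IC50 from fit of activity against inhibitor concentration.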

[5] = target: T3, Endoplasmic reticulum aminopeptidase 2 (Homo sapiens, UniProt Q6P179); assay: Inhibition of human recombinant ERAP2 expressed in baculovirus infected cabbage looper ovary Hi5 cells using L-arginyl-7-amido-4-methyl coumarin as substrate after 5 to 10 mins by fluorescence assay; set-up: species or system Female gonad, BTI-TN-5B1-4
[6] = target: T2, Endoplasmic reticulum aminopeptidase 1; assay: Inhibition of human recombinant ERAP1 expressed in baculovirus infected Sf9 cells using L-leucine-7-amido-4-methyl coumarin as substrate after 5 to 10 mins by fluorescence assay
[7] = target: T3, Endoplasmic reticulum aminopeptidase 2; assay: Inhibition of human recombinant ERAP2 expressed in baculovirus infected cabbage looper ovary Hi5 cells using L-arginyl-7-amido-4-methyl coumarin as substrate up to 100 uM after 5 to 10 mins by fluorescence assay; settings: BTI-TN-5B1-4; summary of the method: as §1

Chain of Leucyl-cystinyl aminopeptidase (Q9UIQ6 whole entry): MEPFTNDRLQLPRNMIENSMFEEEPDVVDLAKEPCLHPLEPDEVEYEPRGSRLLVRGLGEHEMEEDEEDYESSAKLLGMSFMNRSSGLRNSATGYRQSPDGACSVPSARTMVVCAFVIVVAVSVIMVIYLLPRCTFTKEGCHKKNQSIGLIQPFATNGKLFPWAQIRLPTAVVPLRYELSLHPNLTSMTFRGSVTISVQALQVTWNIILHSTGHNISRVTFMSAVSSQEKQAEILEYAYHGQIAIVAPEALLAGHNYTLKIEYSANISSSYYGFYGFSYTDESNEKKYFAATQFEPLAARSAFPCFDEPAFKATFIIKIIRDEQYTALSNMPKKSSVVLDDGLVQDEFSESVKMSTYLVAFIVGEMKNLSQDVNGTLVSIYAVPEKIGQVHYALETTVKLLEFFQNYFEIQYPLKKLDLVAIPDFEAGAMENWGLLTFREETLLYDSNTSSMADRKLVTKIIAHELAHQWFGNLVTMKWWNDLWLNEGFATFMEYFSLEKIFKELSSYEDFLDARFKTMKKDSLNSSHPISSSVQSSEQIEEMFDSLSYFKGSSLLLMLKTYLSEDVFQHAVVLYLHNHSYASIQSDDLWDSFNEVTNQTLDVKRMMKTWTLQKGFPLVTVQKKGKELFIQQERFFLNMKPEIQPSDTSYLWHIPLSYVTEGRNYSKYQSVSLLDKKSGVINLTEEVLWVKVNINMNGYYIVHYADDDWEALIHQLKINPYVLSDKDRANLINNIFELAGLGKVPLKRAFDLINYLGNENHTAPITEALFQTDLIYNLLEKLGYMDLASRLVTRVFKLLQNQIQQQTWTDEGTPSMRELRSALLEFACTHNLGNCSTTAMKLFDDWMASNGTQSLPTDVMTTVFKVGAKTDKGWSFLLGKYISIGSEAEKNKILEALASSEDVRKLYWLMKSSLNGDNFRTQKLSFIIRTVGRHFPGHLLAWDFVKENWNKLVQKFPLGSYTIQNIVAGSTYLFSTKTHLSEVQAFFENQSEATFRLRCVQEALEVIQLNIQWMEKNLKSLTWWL
T3 sequence (Q6P179 whole entry): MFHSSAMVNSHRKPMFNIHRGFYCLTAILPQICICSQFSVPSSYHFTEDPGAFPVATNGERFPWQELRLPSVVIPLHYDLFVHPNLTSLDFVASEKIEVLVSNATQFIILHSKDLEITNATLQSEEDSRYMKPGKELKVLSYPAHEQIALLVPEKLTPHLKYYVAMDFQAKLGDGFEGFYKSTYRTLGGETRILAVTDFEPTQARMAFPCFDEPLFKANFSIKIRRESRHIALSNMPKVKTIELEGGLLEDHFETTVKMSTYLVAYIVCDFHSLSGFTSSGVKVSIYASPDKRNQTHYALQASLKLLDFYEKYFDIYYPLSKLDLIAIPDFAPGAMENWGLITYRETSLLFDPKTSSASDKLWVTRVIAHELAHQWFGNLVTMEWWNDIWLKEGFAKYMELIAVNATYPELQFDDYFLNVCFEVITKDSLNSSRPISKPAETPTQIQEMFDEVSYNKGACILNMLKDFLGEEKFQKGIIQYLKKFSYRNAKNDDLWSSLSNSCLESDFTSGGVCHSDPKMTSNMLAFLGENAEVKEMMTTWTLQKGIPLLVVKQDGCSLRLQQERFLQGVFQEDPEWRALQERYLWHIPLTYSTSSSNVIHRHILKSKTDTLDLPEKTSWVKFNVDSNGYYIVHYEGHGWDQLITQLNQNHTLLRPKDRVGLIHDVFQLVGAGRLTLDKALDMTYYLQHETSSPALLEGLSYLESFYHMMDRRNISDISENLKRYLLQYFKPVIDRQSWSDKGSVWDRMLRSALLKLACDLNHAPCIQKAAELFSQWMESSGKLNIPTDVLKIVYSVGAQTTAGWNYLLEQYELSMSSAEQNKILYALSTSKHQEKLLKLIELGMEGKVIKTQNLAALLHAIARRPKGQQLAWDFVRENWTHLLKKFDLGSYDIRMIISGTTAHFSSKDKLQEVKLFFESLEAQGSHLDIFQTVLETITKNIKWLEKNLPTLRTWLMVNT
T2 sequence (Q9NZ08 whole entry): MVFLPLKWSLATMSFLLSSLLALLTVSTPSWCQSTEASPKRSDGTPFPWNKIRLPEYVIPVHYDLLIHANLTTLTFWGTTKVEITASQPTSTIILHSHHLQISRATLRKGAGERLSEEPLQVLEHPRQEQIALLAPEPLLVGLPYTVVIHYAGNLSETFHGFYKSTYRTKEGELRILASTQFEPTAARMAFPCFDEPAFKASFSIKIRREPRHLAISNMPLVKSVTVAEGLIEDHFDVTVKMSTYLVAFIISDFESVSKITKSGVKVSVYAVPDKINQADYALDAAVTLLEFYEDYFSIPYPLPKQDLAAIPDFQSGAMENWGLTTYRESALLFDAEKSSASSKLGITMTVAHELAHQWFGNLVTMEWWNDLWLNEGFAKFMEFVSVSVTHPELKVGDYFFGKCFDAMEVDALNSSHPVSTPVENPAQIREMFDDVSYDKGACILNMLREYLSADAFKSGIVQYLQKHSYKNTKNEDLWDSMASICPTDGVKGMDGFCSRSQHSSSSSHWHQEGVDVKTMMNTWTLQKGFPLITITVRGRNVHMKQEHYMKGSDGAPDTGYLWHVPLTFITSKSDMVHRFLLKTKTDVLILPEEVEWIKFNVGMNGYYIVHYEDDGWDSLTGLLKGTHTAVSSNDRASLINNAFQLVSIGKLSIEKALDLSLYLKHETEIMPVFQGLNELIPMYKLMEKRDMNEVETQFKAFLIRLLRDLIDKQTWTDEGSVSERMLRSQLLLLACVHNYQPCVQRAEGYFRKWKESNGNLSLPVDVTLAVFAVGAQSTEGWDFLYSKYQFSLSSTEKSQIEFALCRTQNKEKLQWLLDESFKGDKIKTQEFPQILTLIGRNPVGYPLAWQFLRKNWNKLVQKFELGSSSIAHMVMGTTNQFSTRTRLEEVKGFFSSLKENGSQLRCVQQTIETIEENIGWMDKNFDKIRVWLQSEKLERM

Row | SMILES | ED50 [1] | inhibition [1] | IC50 [3] | inhibition [4] | further results
1 | CCCC[C@H](N)C(=O)Nc1cc(C(=O)N[C@@H](Cc2c[nH]c3ccccc23)C(=O)OCc2ccccc2)ccc1N | 0.56 µM | Dose-dependent effect | – | – | ED50 [2]: 0.0065 µM; inhibition [2]: Dose-dependent effect; Activity (T-cell): inactive
2 | CCCC[C@H](N)C(=O)Nc1ccc(C(=O)N[C@H](C(=O)O)C(C)C)cc1N | – | – | 3.9 µM | inactive | –
3 | CCCC[C@H](N)C(=O)Nc1cc(C(=O)N[C@H](C(=O)OCc2ccccc2)C(C)C)ccc1N | inactive | – | – | – | IC50 [5]: > 100 µM; IC50 [6]: > 100 µM
4 | CCCC[C@H](N)C(=O)Nc1cc(C(=O)N[C@H](C(=O)O)C(C)C)ccc1N | – | – | > 100 µM | inactive | –
5 | NCCC[C@H](NC(=O)c1ccc(N)c(NC(=O)[C@@H](N)CCc2ccccc2)c1)C(=O)O | – | – | > 100 µM | inactive | inhibition [7]: inactive
6 | COC(=O)[C@H](CCCCN)NC(=O)c1ccc(NC(=O)[C@@H](N)CC(C)C)c(N)c1 | – | – | > 100 µM | inactive | inhibition [7]: inactive

The next lines start with results.

Row | ED50 [1] | inhibition [1] | IC50 [3] | inhibition [4] | SMILES | further results
7 | 3 µM | Dose-dependent effect | – | – | COC(=O)[C@H](Cc1ccc(O)cc1)NC(=O)c1ccc(N)c(NC(=O)[C@@H](N)CCCNC(=N)N)c1 | –
8 | 0.97 µM | Dose-dependent effect | – | – | COC(=O)[C@H](CCCCN)NC(=O)c1ccc(N)c(NC(=O)[C@@H](N)CCc2ccccc2)c1 | –
9 | – | – | > 100 µM | – | CCCC[C@H](N)C(=O)Nc1cc(C(=O)N[C@@H](CCCCN)C(=O)OC)ccc1N | –
